Screening results: PubChem, The Scripps Research Institute Molecular Screening Center
The list is not random: actives were taken first. Their share in the collection is about 2.9%.
OX1R antag-1: antagonists of human orexin 1 receptor; AID 434989; 330,000 compounds, 0.43% hits; CHO/OX1R cells, Fluo-8 calcium fluorescence, orexin A; inhibition, % at 5 µM; O43613;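 active = inhibition above its plate's threshold, mean inhibition of all tested compounds on the plate plus 3 SD, cut at about 37% in these data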;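 also: 0% = orexin A challenge wells and 100% = SB-334867-A antagonist wells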
Target sequence (O43613 whole entry, looked up): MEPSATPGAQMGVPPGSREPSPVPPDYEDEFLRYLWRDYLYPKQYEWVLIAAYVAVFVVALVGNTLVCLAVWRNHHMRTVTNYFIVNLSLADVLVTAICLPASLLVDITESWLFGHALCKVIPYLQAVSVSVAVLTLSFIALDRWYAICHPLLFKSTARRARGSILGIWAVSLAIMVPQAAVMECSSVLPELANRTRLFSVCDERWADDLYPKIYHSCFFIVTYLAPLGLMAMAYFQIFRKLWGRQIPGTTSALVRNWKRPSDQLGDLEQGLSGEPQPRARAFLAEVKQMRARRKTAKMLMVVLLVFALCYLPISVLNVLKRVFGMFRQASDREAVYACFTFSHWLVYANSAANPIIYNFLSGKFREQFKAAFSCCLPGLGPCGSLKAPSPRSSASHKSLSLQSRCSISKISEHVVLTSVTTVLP
CHO-K1 Ca ag: M1 agonist counterscreen hit in parental CHO-K1 cells; Fluo-8 calcium fluorescence; scaled to maximal ATP response, vehicle zero; activation, % at 3 µM; 360,000 compounds, 0.48% hits; AID 602248; in the data active = activation above about 15%;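 also: untransfected CHO-K1 host cells lacking M1 receptor as counterscreen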
M1 PAM parental: counter-screen for M1 PAMs: effect in parental CHO-K1 cells | activation, % at 3 µM | 360,000 compounds, 0.02% hits | ATP EC20, Fluo-8 calcium fluorescence; 0% at ATP EC20, 100% at ATP max | AID 602247;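 active = activation above the run cutoff, the mean activation of all test compounds plus 3 SD, cut at about 40% in these data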;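 also: peak over basal fluorescence ratio in a 140 s read after ATP addition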
CHO parental Ca: signal in parental CHO cells, OX1R antagonist counter-screen | parental CHO-K1, ATP-induced calcium, Fluo-8 fluorescence | inhibition, % at 5.6 µM | 330,000 compounds, 0.63% hits | AID 463079;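 active = inhibition above that plate's mean sample inhibition plus 3 SD, cut at about 26% in these data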;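 also: 0% = ATP-challenged DMSO wells and 100% = DMSO wells without ATP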
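Test system: parental CHO cells; detection: calcium-sensitive Fluo-8 fluorescence; evaluation: percent inhibition of calcium signal; also added: ATP as calcium-mobilizing challenge; repeats: one well per compound; control set: ATP-challenged DMSO wells low, unchallenged DMSO wells high; compound: single nominal dose of 5.6 µM per compound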
CHO-K1 Ca antag: nonselective inhibitor or artifact in parental CHO-K1 cells. ATP-induced calcium, Fluo-8 fluorescence. inhibition, % at 3 µM. 360,000 compounds, 0.6% hits;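 active = inhibition above a per-plate cutoff, the plate's mean sample inhibition plus 3 SD, cut at about 24% in these data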;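 also: 0% = DMSO plus EC80 ATP and 100% = DMSO alone without ATP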
OX1R antag-2: blocks the human orexin 1 receptor. inhibition, % at 6.6 µM. 330,000 compounds, 1.8% hits. OX1R-expressing cells, FRET antagonist read-out. AID 485270. O43613; in the data active = inhibition mostly above about 38%, no sharp cut-off; inactive = mostly below about 40%;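 also: 0% = agonist challenge alone and 100% = reference antagonist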
OX1R HTRF conf: OX1R (human) antagonism, HTRF confirmed; shares compounds with OX1R antag-2; OX1R-expressing cells, HTRF antagonist assay; inhibition, % at 6.6 µM; 1,800 compounds, 49% hits; AID 492964; in the data active = inhibition above about 55%;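 also: CHO cells expressing OX1R stimulated with orexin A at about EC80; 0% = agonist challenge alone and 100% = reference antagonist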
CHO-K1 HTRF: counter-screen: parental CHO-K1 HTRF response; parental CHO-K1 cells, HTRF counterscreen; inhibition, % at 6.6 µM; 1,800 compounds, 48% hits; shares compounds with OX1R antag-2; in the data active = inhibition above about 17%;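 also: 0% = agonist challenge with vehicle and 100% = vehicle alone without agonist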
The depositor's hits bear a star; . = no result given.

SMILES	OX1R antag-1	CHO-K1 Ca ag	M1 PAM parental	CHO parental Ca	CHO-K1 Ca antag	OX1R antag-2	OX1R HTRF conf	CHO-K1 HTRF
COc1ccc(-c2cnc3nc[nH]c(=O)c3n2)cc1	2	0	29	8	-12	197*	56*	90*
CNc1ccc(/C=C(\CCC(=O)O)c2nc3ccccc3s2)cc1[N+](=O)[O-]	-5	1	23	15	-11	87*	24	12
O=[N+]([O-])c1ccc(C2=Nn3cnnc3SC2)cc1	-30	1	10	-8	-7	88*	58*	93*
O=C(Nc1ncccn1)c1ccc([N+](=O)[O-])cc1Cl	-6	0	0	6	-7	35	.	.
CC(NC(=O)C(c1ccccc1)c1ccccc1)c1ccccc1 (stereo not drawn)	-35	0	-11	-12	6	15	.	.
Brc1cc2ccccc2[n+](Cc2ccccc2)c1	-3	0	1	-15	-1	102*	52	62*
O=C1c2ccccc2C(=O)c2c1cccc2N1CCOCC1	-23	1	20	-16	-9	81*	43	34*
COc1ccc(N(CC(=O)NCCc2ccc(Cl)cc2)S(=O)(=O)c2c(C)[nH]c(=O)[nH]c2=O)cc1	-12	-1	14	-8	-4	2	.	.
Cc1cc(C)c(NC(=O)CS(=O)CC(=O)N2CCN(c3cccc(C)c3C)CC2)c(C)c1 (stereo not drawn)	-36	2	-14	-30	-4	10	.	.
Cc1ccc(O)c(NC(=O)c2cc(-c3ccccc3Cl)on2)c1	16	0	-6	-3	-2	90*	83*	7
CCN(CC)c1ccc(/C=N/NC(=O)c2c(Cl)cnn2C)c(O)c1	20	1	13	-9	-7	77*	66*	12
O=C(O)c1ccc(-n2c(/C=C/c3cccc([N+](=O)[O-])c3)nc3ccccc3c2=O)cc1	-22	0	-5	2	-7	9	.	.
Cc1ccc2c(CN3CCN(c4ccccc4)CC3)cc(=O)oc2c1	.	1	18	.	-24	.	.	.
COc1cc(S(=O)(=O)N2CC(=O)Nc3ccccc32)ccc1NC(C)=O	1	3	17	3	-13	33	.	.
CNC1=C(N(C(C)=O)c2ccc(Br)cc2)C(=O)c2ccccc2C1=O	-23	1	28	-16	-13	105*	55*	97*
CCN(CC)CCCNC1=C(Cl)C(=O)c2ccccc2C1=O	-11	-1	-11	-5	16	86*	88*	113*
CC1(C)CC(NC(=O)c2cc([N+](=O)[O-])cc([N+](=O)[O-])c2)CC(C)(C)N1	-2	0	3	-6	3	98*	78*	78*
O=[N+]([O-])c1cc(/C=N/O)ccc1Oc1ccccc1Cl	-5	0	8	11	2	14	.	.
CCOC(=O)c1c(C)oc2c1c1c(c3ccccc32)OCN(Cc2cccnc2)C1	.	2	18	.	-12	.	.	.
O=C(Nc1ccc(O)c(-c2nc3ccccc3s2)c1)C1=COCCO1	-5	3	16	-11	-9	88*	46	15
Nc1cc(OC(=O)c2ccc(F)cc2)nn1S(=O)(=O)c1ccccc1	-21	0	5	-27	-10	28	.	.
CCOC(=O)C(Cc1c[nH]c2ccc([N+](=O)[O-])cc12)(NC(C)=O)C(=O)OCC	.	0	8	.	-12	.	.	.
Cn1nc(C(F)(F)F)c(-c2ccc(F)cc2)c1NC(=O)c1ccco1	-13	1	9	-6	-12	3	.	.
CCOC(=O)C1CCCN(C2=C(NS(=O)(=O)c3ccc(Br)cc3)C(=O)c3ccccc3C2=O)C1 (stereo not drawn)	-12	4	-9	-20	5	89*	73*	77*
COc1cc(C(=O)N2CCN(C(=O)c3cc(-c4ccccc4)n[nH]3)CC2)cc(OC)c1OC	-34	1	5	-4	2	16	.	.
SMILES	OX1R antag-1	CHO-K1 Ca ag	M1 PAM parental	CHO parental Ca	CHO-K1 Ca antag	OX1R antag-2	OX1R HTRF conf	CHO-K1 HTRF
CC(C)N(C(=S)NCc1ccccc1)c1ccccc1	-11	0	14	-7	-1	9	.	.
CCOc1ccc(/C=N/NC(=O)c2nnn(-c3nonc3N)c2CN(C)C2CCCCC2)cc1	2	0	7	0	-20	11	.	.
CC(=O)c1cccc(NC(=O)CCNS(=O)(=O)c2cccc3nonc23)c1	-5	1	11	-20	-6	97*	25	23*
CN1C(=O)/C(=C2/C=Cc3ccccc3N2CCCS(=O)(=O)O)SC1=S	3	0	11	-4	-7	100*	59*	97*
C=CCOC(=O)C1=C(C)OC(N)=C(C#N)C1c1ccccc1F (stereo not drawn)	-19	-1	-7	-23	-10	25	.	.
O=C(O)c1ccc2c3c(ncnc13)-c1ccccc1C2=O	-3	.	.	-6	.	186*	58*	98*
Cc1ccccc1CNC(=O)c1ccccc1NS(C)(=O)=O	0	0	4	-12	-1	105*	26	0
COC(=O)c1cn(NC(=O)Cc2ccc(Cl)c(Cl)c2)c(=O)c2ccccc12	-19	0	15	-18	-9	87*	81*	8
Cc1ccc(-c2ccc(=O)n(Cc3cccc(Br)c3)n2)cc1	-20	2	3	-7	-6	9	.	.
Cc1ccc(N(C(=O)C2CCCC2)C2C=CS(=O)(=O)C2)cc1 (stereo not drawn)	-3	0	-2	-3	3	12	.	.
N/C(=N\OC(=O)Nc1ccccc1)c1ncc([N+](=O)[O-])s1	-14	5	6	1	1	127*	51	79*
O=C(COc1ncnc2cc([N+](=O)[O-])ccc12)NCc1ccc2c(c1)OCO2	-17	1	9	-10	-6	81*	34	45*
COCC(=O)NC1CCN(CC(=O)Nc2ccccc2[N+](=O)[O-])CC1	-6	0	22	-7	-6	31	.	.
CN(CC(=O)N1CCCCC1)S(=O)(=O)c1cccc2cccnc12	-14	1	18	-5	1	10	.	.
CCOC(=O)c1c(C)nc2c3ccccc3ccn12	1	1	6	-20	-10	90*	58*	-6
O=C(CCNS(=O)(=O)c1cccc2nsnc12)NCc1ccco1	-41	0	11	0	-10	122*	35	39*
CCOC(=O)Cn1cc(Cl)cc(C(=O)Nc2ccccc2)c1=O	-20	0	12	-17	-19	6	.	.
O=C(CCS(=O)(=O)c1cccc2nonc12)NCCc1ccccc1	-28	0	9	-19	-5	87*	34	36*
O=C1NCCN1c1ncc([N+](=O)[O-])s1	-2	0	-13	6	11	82*	63*	88*
